Source: ChEMBL document CHEMBL3792377, “Synthesis and characterization of a series of chiral alkoxymethyl morpholine analogs as dopamine receptor 4 (D4R) antagonists” (Bioorg Med Chem Lett, 2016)

Key:
Liver microsome [1] = assay: Drug level in human liver microsomes treated with (S)-2-((6-chloropyridin-2-yloxy)methyl)-4-((6-fluoro-1H-indol-3-yl)methyl)morpholine in presence of NADPH; format: ADME
In short: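 Human liver microsomes incubated with compound plus NADPH, alongside a matched no-NADPH incubation; samples profiled for remaining parent and for metabolites formed.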

Liver microsome [2] = assay: Drug metabolism in human liver microsomes assessed as (S)-2-((6-chloropyridin-2-yloxy)methyl)morpholine formation in presence of NADPH; format: ADME
D(3) dopamine receptor [3] = target: T1, D(3) dopamine receptor (Homo sapiens, UniProt P35462); conditions: CHO, 1 uM
T1 sequence (P35462 whole entry): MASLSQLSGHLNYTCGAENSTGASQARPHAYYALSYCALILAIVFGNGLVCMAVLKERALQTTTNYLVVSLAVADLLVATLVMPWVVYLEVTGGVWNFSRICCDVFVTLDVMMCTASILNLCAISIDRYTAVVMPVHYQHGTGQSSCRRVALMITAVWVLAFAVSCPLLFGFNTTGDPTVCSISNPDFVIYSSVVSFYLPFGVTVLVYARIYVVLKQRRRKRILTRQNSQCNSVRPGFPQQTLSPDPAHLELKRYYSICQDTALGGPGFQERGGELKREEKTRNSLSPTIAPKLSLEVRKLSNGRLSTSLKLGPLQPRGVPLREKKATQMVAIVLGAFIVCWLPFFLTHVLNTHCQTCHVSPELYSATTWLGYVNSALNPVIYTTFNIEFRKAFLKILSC

[4] = Fraction unbound in human plasma by equilibrium dialysis method; format: ADME, cell-free
D(2) dopamine receptor [5] = target: T2, D(2) dopamine receptor (Homo sapiens, UniProt P14416); assay: Displacement of [3H]-Spiperone from human recombinant dopamine D2S receptor expressed in CHO cells; format: cell-based
T2 sequence (P14416 whole entry): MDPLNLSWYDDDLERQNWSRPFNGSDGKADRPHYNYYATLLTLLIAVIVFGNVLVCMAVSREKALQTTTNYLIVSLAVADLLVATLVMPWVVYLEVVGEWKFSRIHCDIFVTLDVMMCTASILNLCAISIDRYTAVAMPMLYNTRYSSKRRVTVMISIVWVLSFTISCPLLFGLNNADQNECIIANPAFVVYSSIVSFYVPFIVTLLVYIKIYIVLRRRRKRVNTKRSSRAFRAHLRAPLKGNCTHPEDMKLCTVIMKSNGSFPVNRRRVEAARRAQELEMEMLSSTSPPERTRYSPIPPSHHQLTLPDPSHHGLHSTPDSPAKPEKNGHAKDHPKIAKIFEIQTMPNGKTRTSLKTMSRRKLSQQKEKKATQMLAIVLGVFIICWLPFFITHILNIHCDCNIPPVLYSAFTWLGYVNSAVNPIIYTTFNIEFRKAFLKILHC

D(2) dopamine receptor [6] = target: T2, D(2) dopamine receptor; assay: Displacement of [3H]-Spiperone from human recombinant dopamine D2S receptor expressed in CHO cells at 10 uM relative to control; format: cell-based
In short: (§1)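 Off-target dopamine receptor radioligand binding (D1, D2L, D2S, D3, D5), run as a contract assay. Test compound at a single concentration of 10 µM, reported as % inhibition of specific binding, measured in duplicate.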

Liver microsome [7] = assay: Metabolic stability in human liver microsomes in absence of NADPH; format: ADME
D(4) dopamine receptor = target: T3, D(4) dopamine receptor (Homo sapiens, UniProt P21917); assay: Displacement of [3H]-Spiperone from human recombinant dopamine D4 receptor expressed in CHOK1 cells; format: cell-based, CHO-K1
T3 sequence (P21917 whole entry): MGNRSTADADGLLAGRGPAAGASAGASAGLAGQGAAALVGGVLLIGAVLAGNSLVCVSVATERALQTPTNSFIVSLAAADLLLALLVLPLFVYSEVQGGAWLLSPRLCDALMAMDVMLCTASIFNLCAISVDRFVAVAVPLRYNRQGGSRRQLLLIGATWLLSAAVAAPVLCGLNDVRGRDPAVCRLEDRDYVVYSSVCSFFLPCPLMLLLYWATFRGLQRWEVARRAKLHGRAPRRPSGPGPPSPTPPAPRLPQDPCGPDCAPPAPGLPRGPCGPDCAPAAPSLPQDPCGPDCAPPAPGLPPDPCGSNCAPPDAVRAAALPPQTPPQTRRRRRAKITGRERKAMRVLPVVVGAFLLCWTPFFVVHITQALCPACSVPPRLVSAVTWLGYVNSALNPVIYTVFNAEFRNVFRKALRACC
In short: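 Radioligand binding at human D4 receptor using [3H]-spiperone, run as a contract assay in duplicate. IC50 and Ki were derived from concentration–response data. Single-point values are % inhibition of specific binding at 10 µM test compound.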

D(3) dopamine receptor [8] = target: T1, D(3) dopamine receptor; assay: Displacement of [3H]-Spiperone from human recombinant dopamine D3 receptor expressed in CHO cells; format: cell-based
Homo sapiens [9] = organism: Homo sapiens; assay: Selectivity ratio of Ki for human recombinant dopamine D1 receptor to Ki for human recombinant dopamine D4 receptor
Liver microsome [10] = assay: Metabolic stability in rat liver microsomes in absence of NADPH; format: ADME
Plasma = assay: Fraction unbound in rat plasma by equilibrium dialysis method; format: ADME, cell-free
[11] = target: Dopamine receptors; D3 & D4 (Homo sapiens) (UniProt P35462+P21917); assay: Selectivity ratio of Ki for human recombinant dopamine D3 receptor to Ki for human recombinant dopamine D4 receptor
Chain of Dopamine receptors; D3 & D4 (Homo sapiens) (P35462 whole entry, looked up, one chain of several): as the sequence (P35462 whole entry) above

Homo sapiens [12] = organism: Homo sapiens; assay: Selectivity ratio of Ki for human recombinant dopamine D5 receptor to Ki for human recombinant dopamine D4 receptor
Homo sapiens [13] = organism: Homo sapiens; assay: Selectivity ratio of Ki for human recombinant dopamine D2S receptor to Ki for human recombinant dopamine D4 receptor
D(1A) dopamine receptor [14] = target: T4, D(1A) dopamine receptor (Homo sapiens, UniProt P21728); conditions: CHO, 1 uM
T4 sequence (P21728 whole entry): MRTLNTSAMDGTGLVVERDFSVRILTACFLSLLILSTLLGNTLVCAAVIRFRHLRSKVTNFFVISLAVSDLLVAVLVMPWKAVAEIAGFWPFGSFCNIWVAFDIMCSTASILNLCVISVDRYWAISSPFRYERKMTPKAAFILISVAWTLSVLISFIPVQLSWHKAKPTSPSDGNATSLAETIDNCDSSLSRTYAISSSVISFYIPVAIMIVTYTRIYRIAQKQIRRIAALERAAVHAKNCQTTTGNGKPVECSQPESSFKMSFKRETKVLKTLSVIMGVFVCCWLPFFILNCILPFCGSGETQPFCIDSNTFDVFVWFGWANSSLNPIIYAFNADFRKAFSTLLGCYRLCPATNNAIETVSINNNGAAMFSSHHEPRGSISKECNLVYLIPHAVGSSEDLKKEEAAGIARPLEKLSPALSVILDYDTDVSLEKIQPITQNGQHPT

D(2) dopamine receptor [15] = target: T2, D(2) dopamine receptor; conditions: CHO, 1 uM
D(1B) dopamine receptor [16] = target: T5, D(1B) dopamine receptor (Homo sapiens, UniProt P21918); conditions: CHO, 1 uM
T5 sequence (P21918 whole entry): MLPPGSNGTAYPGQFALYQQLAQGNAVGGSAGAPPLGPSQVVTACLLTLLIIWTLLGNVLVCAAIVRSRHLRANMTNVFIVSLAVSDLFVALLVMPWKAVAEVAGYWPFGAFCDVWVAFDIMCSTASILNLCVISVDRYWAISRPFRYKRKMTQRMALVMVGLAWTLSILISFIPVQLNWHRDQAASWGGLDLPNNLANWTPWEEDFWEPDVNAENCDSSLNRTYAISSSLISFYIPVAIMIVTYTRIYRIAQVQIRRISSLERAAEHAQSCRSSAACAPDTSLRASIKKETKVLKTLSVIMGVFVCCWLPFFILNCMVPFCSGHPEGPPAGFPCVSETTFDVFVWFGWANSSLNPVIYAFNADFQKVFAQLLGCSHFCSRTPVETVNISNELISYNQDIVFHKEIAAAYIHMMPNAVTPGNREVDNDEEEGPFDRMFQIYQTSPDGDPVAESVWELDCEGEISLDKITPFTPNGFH

D(2) dopamine receptor [17] = target: T2, D(2) dopamine receptor; assay: Displacement of [3H]-Spiperone from human recombinant dopamine D2L receptor expressed in CHO cells; format: cell-based
D(2) dopamine receptor [18] = target: T2, D(2) dopamine receptor; conditions: CHO, 1 uM; remark: listed apart in the source
D(1B) dopamine receptor [19] = target: T5, D(1B) dopamine receptor; assay: Displacement of [3H]-SCH-23390 from human recombinant dopamine D5 receptor expressed in CHO cells; format: cell-based
D(1A) dopamine receptor [20] = target: T4, D(1A) dopamine receptor; assay: Displacement of [3H]-SCH-23390 from human recombinant dopamine D1 receptor expressed in CHO cells; format: cell-based
Homo sapiens [21] = organism: Homo sapiens; assay: Selectivity ratio of Ki for human recombinant dopamine D2L receptor to Ki for human recombinant dopamine D4 receptor
Liver microsome [22] = assay: Drug metabolism in rat liver microsomes assessed as oxidative dealkylated metabolite formation in presence of NADPH; format: ADME
[23] = Drug uptake in rat brain at 0.25 mg/kg, iv administered through cassette dosing at 0.25 hrs; format: ADME, organism-based; conditions: read-out: Drug uptake
[24] = Plasma concentration in rat at 0.25 mg/kg, iv administered through cassette dosing at 0.25 hrs; format: ADME, organism-based
[25] = Ratio of drug level in brain to plasma in rat at 0.25 mg/kg, iv administered through cassette dosing at 0.25 hrs; format: ADME, organism-based
D(1B) dopamine receptor [26] = target: T5, D(1B) dopamine receptor; assay: Displacement of [3H]-SCH-23390 from human recombinant dopamine D5 receptor expressed in CHO cells at 10 uM relative to control; format: cell-based; in short: as §1
D(3) dopamine receptor [27] = target: T1, D(3) dopamine receptor; assay: Displacement of [3H]-Spiperone from human recombinant dopamine D3 receptor expressed in CHO cells at 10 uM relative to control; format: cell-based; in short: as §1
D(2) dopamine receptor [28] = target: T2, D(2) dopamine receptor; assay: Displacement of [3H]-Spiperone from human recombinant dopamine D2L receptor expressed in CHO cells at 10 uM relative to control; format: cell-based; in short: as §1
D(1A) dopamine receptor [29] = target: T4, D(1A) dopamine receptor; assay: Displacement of [3H]-SCH-23390 from human recombinant dopamine D1 receptor expressed in CHO cells at 10 uM relative to control; format: cell-based; in short: as §1

Fu [4] | Ki (D(2) dopamine receptor [5]) [nM] | inhibition (D(2) dopamine receptor [6]) [%] | IC50 (D(4) dopamine receptor) [nM] | Ki (D(4) dopamine receptor) [nM] | Ki (D(3) dopamine receptor [8]) [nM] | Ratio Ki (Homo sapiens [9]) | Fu (Plasma) | Ratio Ki [11] | Ratio Ki (Homo sapiens [12]) | Ratio Ki (Homo sapiens [13]) | Ki (D(2) dopamine receptor [17]) [nM] | Ki (D(1B) dopamine receptor [19]) [nM] | Ki (D(1A) dopamine receptor [20]) [nM] | Ratio Ki (Homo sapiens [21]) | concentration at 0.25 h [23] [ng/g] | concentration at 0.25 h [24] [ng/mL] | Kp [25] | Compound | other results
– | – | – | – | – | – | – | – | – | – | – | – | – | – | – | – | – | – | Clc1cccc(OC[C@@H]2CNCCO2)n1 | Drug metabolism (Liver microsome [1]): metabolite_detected
0.015 | > 10000 | < 50 | 11.9 | 3.3 | > 10000 | > 1000 | 0.016 | > 1000 | > 1000 | > 1000 | > 10000 | > 10000 | > 10000 | > 1000 | – | – | – | Fc1ccc2c(CN3CCO[C@H](COc4cccc(Cl)n4)C3)c[nH]c2c1 | Drug metabolism (Liver microsome [2]): metabolite_detected; inhibition (D(3) dopamine receptor [3]): < 10%; Stability (Liver microsome [7]): Stable; Stability (Liver microsome [10]): Stable; inhibition (D(1A) dopamine receptor [14]): < 10%; inhibition (D(2) dopamine receptor [15]): < 10%; inhibition (D(1B) dopamine receptor [16]): < 10%; inhibition (D(2) dopamine receptor [18]): < 10%; Drug metabolism (Liver microsome [22]): metabolite_detected
0.008 | > 10000 | < 50 | 34 | 9.4 | > 10000 | > 1000 | 0.005 | > 1000 | > 1000 | > 1000 | > 10000 | > 10000 | > 10000 | > 1000 | 131 | 26.1 | 5.03 | Clc1ccc(CN2CCO[C@H](CSc3ccccc3)C2)cc1 | –
0.006 | – | 93 | 8 | 2.2 | – | – | 0.01 | – | – | – | – | – | – | – | 246 | 74.8 | 3.29 | Clc1ccc2c(CN3CCO[C@H](COc4ccccc4)C3)c[nH]c2c1 | inhibition (D(1B) dopamine receptor [26]): < 50%; inhibition (D(3) dopamine receptor [27]): 70%; inhibition (D(2) dopamine receptor [28]): 94%; inhibition (D(1A) dopamine receptor [29]): < 50%
0.001 | > 10000 | < 50 | 27 | 7.4 | > 10000 | > 1000 | 0.004 | > 1000 | > 1000 | > 1000 | > 10000 | > 10000 | > 10000 | > 1000 | 132 | 23.1 | 5.73 | Cc1ccc(CN2CCO[C@H](CSc3ccccc3)C2)cc1C | –
